In ChEMBL document CHEMBL3286116, “Synthesis, biological evaluation and structure-activity correlation study of a series of imidazol-based compounds as Candida albicans inhibitors” (Eur J Med Chem, 2014):
≈ marks a conversion by molar mass, not a printed value.

Assays:
Candida albicans [1] = experiment: Antifungal activity against Candida albicans ATCC 90028 after 48 hrs by CLSI broth microdilution method; assay type: functional; conditions: ATCC 90028, 48 h
In short: (§1)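 Yeast CLSI broth microdilution (M27-A3). Compounds dissolved in DMSO at 100× the top test concentration, then diluted as serial two-fold dilutions in RPMI 1640 to final 0.125–64. Inoculum was 1.0–1.5 × 10^3 cells mL−1, incubated at 35 °C and read for growth at 48 h. MIC is the lowest concentration giving ≥50% growth inhibition versus growth control. Reported as the median of five replicates and as the geometric mean.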

Candida albicans [2] = experiment: Antifungal activity against Candida albicans ATCC 20891 after 48 hrs by CLSI broth microdilution method; assay type: functional; conditions: ATCC 20891, 48 h; in short: as §1
Candida albicans [3] = experiment: Antifungal activity against Candida albicans PMC 1011 after 48 hrs by CLSI broth microdilution method; assay type: functional; conditions: PMC 1011, 48 h; in short: as §1
Pichia kudriavzevii [4] = experiment: Antifungal activity against Candida krusei DSM 6128 after 48 hrs by CLSI broth microdilution method; assay type: functional; conditions: DSM 6128, 48 h; in short: as §1
Pichia kudriavzevii [5] = experiment: Antifungal activity against Candida krusei PMC 0613 after 48 hrs by CLSI broth microdilution method; assay type: functional; conditions: PMC 0613, 48 h; in short: as §1
Candida tropicalis [6] = experiment: Antifungal activity against Candida tropicalis PMC 0910 after 48 hrs by CLSI broth microdilution method; assay type: functional; conditions: PMC 0910, 48 h; in short: as §1
Candida tropicalis [7] = experiment: Antifungal activity against Candida tropicalis DSM 11953 after 48 hrs by CLSI broth microdilution method; assay type: functional; conditions: DSM 11953, 48 h; in short: as §1
Candida parapsilosis [8] = experiment: Antifungal activity against Candida parapsilosis DSM 11224 after 48 hrs by CLSI broth microdilution method; assay type: functional; conditions: Lodderomyces parapsilosis, DSM 11224, 48 h; in short: as §1
Candida parapsilosis [9] = experiment: Antifungal activity against Candida parapsilosis ATCC 22019 after 48 hrs by CLSI broth microdilution method; assay type: functional; conditions: Lodderomyces parapsilosis, ATCC 22019, 48 h; in short: as §1
Nakaseomyces glabratus [10] = experiment: Antifungal activity against Candida glabrata PMC 0805 after 48 hrs by CLSI broth microdilution method; assay type: functional; conditions: PMC 0805, 48 h; in short: as §1
Nakaseomyces glabratus [11] = experiment: Antifungal activity against Candida glabrata PMC 0807 after 48 hrs by CLSI broth microdilution method; assay type: functional; conditions: PMC 0807, 48 h; in short: as §1
Cryptococcus neoformans [12] = experiment: Antifungal activity against Cryptococcus neoformans PMC 2123 after 72 hrs by CLSI broth microdilution method; assay type: functional; conditions: PMC 2123, 72 h
In short: (§2)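 Cryptococcus neoformans tested by CLSI broth microdilution in RPMI 1640, with serial two-fold dilutions from DMSO stocks at 100× the top concentration, final 0.125–64. Inoculum was 1.0–1.5 × 10^3 cells mL−1 at 35 °C, with growth read at 72 h. MIC is the lowest concentration with ≥50% growth inhibition versus control. Median of five replicates, plus geometric mean.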

Cryptococcus neoformans [13] = experiment: Antifungal activity against Cryptococcus neoformans PMC 2136 after 72 hrs by CLSI broth microdilution method; assay type: functional; conditions: PMC 2136, 72 h; in short: as §2
Cryptococcus neoformans [14] = experiment: Antifungal activity against Cryptococcus neoformans PMC 2115 after 72 hrs by CLSI broth microdilution method; assay type: functional; conditions: PMC 2115, 72 h; in short: as §2
Cryptococcus neoformans [15] = experiment: Antifungal activity against Cryptococcus neoformans PMC 2103 after 72 hrs by CLSI broth microdilution method; assay type: functional; conditions: PMC 2103, 72 h; in short: as §2
Cryptococcus neoformans [16] = experiment: Antifungal activity against Cryptococcus neoformans PMC 2107 after 72 hrs by CLSI broth microdilution method; assay type: functional; conditions: PMC 2107, 72 h; in short: as §2
Cryptococcus neoformans [17] = experiment: Antifungal activity against Cryptococcus neoformans PMC 2102 after 72 hrs by CLSI broth microdilution method; assay type: functional; conditions: PMC 2102, 72 h; in short: as §2
Cryptococcus neoformans [18] = experiment: Antifungal activity against Cryptococcus neoformans DSM 11959 after 72 hrs by CLSI broth microdilution method; assay type: functional; conditions: DSM 11959, 72 h; in short: as §2
Cryptococcus neoformans [19] = experiment: Antifungal activity against Cryptococcus neoformans PMC 2111 after 72 hrs by CLSI broth microdilution method; assay type: functional; conditions: PMC 2111, 72 h; in short: as §2
[20] = test system: Trichophyton mentagrophytes; experiment: Antifungal activity against Trichophyton mentagrophytes DSM 4870 after 72 hrs by CLSI broth microdilution method; assay type: functional; conditions: DSM 4870, 72 h
In short: (§3)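 Dermatophytes tested by CLSI broth microdilution for filamentous fungi (M38-A2). Serial two-fold dilutions of DMSO-dissolved compound in RPMI 1640, final 0.125–64. Inoculum was 0.4–5 × 10^4 CFU mL−1, incubated at 35 °C and read at 72 h. MIC80 is the lowest concentration giving ≥80% growth inhibition versus growth control. Median of five replicates, plus geometric mean.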

[21] = test system: Trichophyton mentagrophytes; experiment: Antifungal activity against Trichophyton mentagrophytes PMC 6515 after 72 hrs by CLSI broth microdilution method; assay type: functional; conditions: PMC 6515, 72 h; in short: as §3
[22] = test system: Trichophyton mentagrophytes; experiment: Antifungal activity against Trichophyton mentagrophytes PMC 6531 after 72 hrs by CLSI broth microdilution method; assay type: functional; conditions: PMC 6531, 72 h; in short: as §3
[23] = test system: Trichophyton mentagrophytes; experiment: Antifungal activity against Trichophyton mentagrophytes PMC 6509 after 72 hrs by CLSI broth microdilution method; assay type: functional; conditions: PMC 6509, 72 h; in short: as §3
[24] = test system: Trichophyton mentagrophytes; experiment: Antifungal activity against Trichophyton mentagrophytes PMC 6503 after 72 hrs by CLSI broth microdilution method; assay type: functional; conditions: PMC 6503, 72 h; in short: as §3
[25] = test system: Trichophyton mentagrophytes; experiment: Antifungal activity against Trichophyton mentagrophytes PMC 6552 after 72 hrs by CLSI broth microdilution method; assay type: functional; conditions: PMC 6552, 72 h; in short: as §3
Nannizzia gypsea [26] = experiment: Antifungal activity against Microsporum gypseum PMC 7303 after 72 hrs by CLSI broth microdilution method; assay type: functional; conditions: PMC 7303, 72 h; in short: as §3
Nannizzia gypsea [27] = experiment: Antifungal activity against Microsporum gypseum PMC 7331 after 72 hrs by CLSI broth microdilution method; assay type: functional; conditions: PMC 7331, 72 h; in short: as §3
Nannizzia gypsea [28] = experiment: Antifungal activity against Microsporum gypseum DSM 3824 after 72 hrs by CLSI broth microdilution method; assay type: functional; conditions: DSM 3824, 72 h; in short: as §3
[29] = Cytotoxicity against human A549 cells after 48 hrs by MTT assay; assay type: cell-based
In short: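 A549 cells (ATCC CCL-185) seeded at 2 × 10^4/well in phenol-red-free RPMI 1640 with 10% FBS, L-glutamine, penicillin and streptomycin, at 37 °C and 5% CO2. Exposed 48 h to DMSO-dissolved compounds (final 16–256; at least five concentrations, triplicate). MTT added for 3–4 h, crystals solubilized, OD read at 570 nm. CC50 taken versus the DMSO control. Mean ± SD of two independent experiments.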

Candida albicans [30] = experiment: Antifungal activity against Candida albicans ATCC 24433 after 48 hrs by CLSI broth microdilution method; assay type: functional; conditions: ATCC 24433, 48 h; in short: as §1
Candida albicans [31] = experiment: Antifungal activity against Candida albicans ATCC 3153 after 48 hrs by CLSI broth microdilution method; assay type: functional; conditions: ATCC 3153, 48 h; in short: as §1
Candida albicans [32] = experiment: Antifungal activity against Candida albicans ATCC 10231 after 48 hrs by CLSI broth microdilution method; assay type: functional; conditions: ATCC 10231, 48 h; in short: as §1
Candida albicans [33] = experiment: Antifungal activity against Candida albicans ATCC 76615 after 48 hrs by CLSI broth microdilution method; assay type: functional; conditions: ATCC 76615, 48 h; in short: as §1
Candida albicans [34] = experiment: Antifungal activity against Candida albicans ATCC 10261 after 48 hrs by CLSI broth microdilution method; assay type: functional; conditions: ATCC 10261, 48 h; in short: as §1

MIC50 (Candida albicans [1]): 0.5 µg/mL (≈ 1.17 µM) | MIC50 (Candida albicans [2]): 0.5 µg/mL (≈ 1.17 µM) | MIC50 (Candida albicans [3]): 0.5 µg/mL (≈ 1.17 µM) | MIC50 (Pichia kudriavzevii [4]): 8 µg/mL (≈ 18.7 µM) | MIC50 (Pichia kudriavzevii [5]): 1 µg/mL (≈ 2.33 µM) | MIC50 (Candida tropicalis [6]): 2 µg/mL (≈ 4.66 µM) | MIC50 (Candida tropicalis [7]): 2 µg/mL (≈ 4.66 µM) | MIC50 (Candida parapsilosis [8]): 0.25 µg/mL (≈ 0.583 µM) | MIC50 (Candida parapsilosis [9]): 2 µg/mL (≈ 4.66 µM) | MIC50 (Nakaseomyces glabratus [10]): 2 µg/mL (≈ 4.66 µM) | MIC50 (Nakaseomyces glabratus [11]): 8 µg/mL (≈ 18.7 µM) | MIC50 (Cryptococcus neoformans [12]): 4 µg/mL (≈ 9.33 µM) | MIC50 (Cryptococcus neoformans [13]): 4 µg/mL (≈ 9.33 µM) | MIC50 (Cryptococcus neoformans [14]): 4 µg/mL (≈ 9.33 µM) | MIC50 (Cryptococcus neoformans [15]): 2 µg/mL (≈ 4.66 µM) | MIC50 (Cryptococcus neoformans [16]): 1 µg/mL (≈ 2.33 µM) | MIC50 (Cryptococcus neoformans [17]): 4 µg/mL (≈ 9.33 µM) | MIC50 (Cryptococcus neoformans [18]): 4 µg/mL (≈ 9.33 µM) | MIC50 (Cryptococcus neoformans [19]): 4 µg/mL (≈ 9.33 µM) | MIC80 [20]: 16 µg/mL (≈ 37.3 µM) | MIC80 [21]: 8 µg/mL (≈ 18.7 µM) | MIC80 [22]: 8 µg/mL (≈ 18.7 µM) | MIC80 [23]: 16 µg/mL (≈ 37.3 µM) | MIC80 [24]: 16 µg/mL (≈ 37.3 µM) | MIC80 [25]: 32 µg/mL (≈ 74.6 µM) | MIC80 (Nannizzia gypsea [26]): 16 µg/mL (≈ 37.3 µM) | MIC80 (Nannizzia gypsea [27]): 4 µg/mL (≈ 9.33 µM) | MIC80 (Nannizzia gypsea [28]): 16 µg/mL (≈ 37.3 µM) | MIC50 (Candida albicans [30]): 4 µg/mL (≈ 9.33 µM) | MIC50 (Candida albicans [31]): 8 µg/mL (≈ 18.7 µM) | MIC50 (Candida albicans [32]): 2 µg/mL (≈ 4.66 µM) | MIC50 (Candida albicans [33]): 8 µg/mL (≈ 18.7 µM) | MIC50 (Candida albicans [34]): 1 µg/mL (≈ 2.33 µM)
SMILES: O=C(OC(Cn1ccnc1)c1ccc(F)cc1)N1CCN(c2ccc(Cl)cc2)CC1 (centres undefined)
CC50 at 48 h [29]: 78.4 µg/mL (≈ 183 µM)
